Measurements taken from ChEMBL document CHEMBL5223075, “Discovery of thienothiazolocarboxamide analogues as novel anti-tubercular agent” (Bioorg Med Chem, 2020).
≈ marks a conversion by molar mass, not a printed value. Calls of active or inactive are those of the source. The calls are words filed in the database; no cut-off is given here.

Tests used:
[1] = Stability in mouse plasma measured after 2 hrs; assay type: ADME, cell-free; conditions: read-out: Stability
[2] = Oral bioavailability in BALB/c mouse at 10 mg/kg by LC-MS analysis; assay type: ADME, organism-based; conditions: in vivo
Summary of the method: (§1)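 Female BALB/c mice, 6-8 weeks old. Dosed i.v. at 2 or 3 mg/kg, or orally at 10 mg/kg. Vehicles varied by compound: DMSO/Captisol, DMSO/PEG400/SBE-b-CD, or DMSO/Cremophor EL/Captisol. Blood was held at 4°C within 1 h, then centrifuged at 3200 × g for 10 min at 4°C. Plasma was kept at 4°C, and compound levels were measured by LC-MS.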

[3] = Protein binding in mouse plasma; assay type: ADME, cell-free; conditions: read-out: PPB (converted)
[4] = system: Mycobacterium tuberculosis; test: Antibacterial activity against Mycobacterium tuberculosis H37Rv ATCC 27294 infected in BALB/c mouse assessed as reduction in CFU in lungs at 20 mg/kg, po administered five times a week for 28 days; assay type: functional, organism-based; conditions: time 28.0 day
Summary of the method: (§2)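 Female BALB/c mice, 6-8 weeks old, were infected intranasally with ~300-600 CFU H37Rv, 5 mice per group. Oral gavage began at day 21, 5 days/week for 4 weeks. Lungs were taken a day after the last dose, homogenized in PBS, serially diluted and plated in duplicate on 7H11-OADC agar for 2-5 weeks at 37°C. Detection limit ~2.3 logs. Bonferroni test against vehicle-treated mice.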

[5] = Half-life in BALB/c mouse at 10 mg/kg, po by LC-MS analysis; assay type: ADME, organism-based; conditions: in vivo; summary of the method: as §1
[6] = AUClast in BALB/c mouse at 10 mg/kg, po by LC-MS analysis; assay type: ADME, organism-based; design: dose 10 mg/kg, route po; conditions: in vivo; summary of the method: as §1
[7] = Cmax in BALB/c mouse at 10 mg/kg, po by LC-MS analysis; assay type: ADME, organism-based; design: dose 10 mg/kg, route po; conditions: in vivo; summary of the method: as §1
[8] = Half-life in BALB/c mouse at 3 mg/kg, iv by LC-MS analysis; assay type: ADME, organism-based; conditions: in vivo; summary of the method: as §1
[9] = system: Mycobacterium tuberculosis; test: Antibacterial activity against Mycobacterium tuberculosis H37Rv ATCC 27294 infected in BALB/c mouse assessed as reduction in CFU in lungs at 50 mg/kg, po administered five times a week for 28 days; assay type: functional, organism-based; conditions: time 28.0 day; summary of the method: as §2
[10] = Metabolic stability in mouse liver microsome assessed as phase I mediated metabolite formation by measuring half-life; assay type: ADME; conditions: microsomes
[11] = system: A549; test: Cytotoxicity against human A549 cells assessed as inhibition of cell growth; assay type: functional, cell-based
[12] = Metabolic stability in human liver microsome assessed as phase II mediated metabolite formation by measuring half-life; assay type: ADME; conditions: microsomes
[13] = Genotoxicity in Salmonella typhimurium TA98 by Ames mutagenicity test; assay type: toxicity; conditions: salmonella enterica subsp. enterica serovar typhimurium
[14] = Clearance in BALB/c mouse at 3 mg/kg, iv by LC-MS analysis; assay type: ADME, organism-based; conditions: in vivo; summary of the method: as §1
[15] = system: HepG2; test: Cytotoxicity against human HepG2 cells assessed as inhibition of cell growth; assay type: functional, cell-based
[16] = Solubility of the compound at pH 7.4; assay type: physicochemical; conditions: buffer
[17] = Metabolic stability in human liver microsome assessed as phase I mediated metabolite formation by measuring half-life; assay type: ADME; conditions: microsomes
[18] = Drug concentration in BALB/c mouse lung at 10 mg/kg, po by LC-MS analysis; assay type: ADME, organism-based; conditions: in vivo; summary of the method: as §1
[19] = Cytotoxicity against HEK293 cells assessed as inhibition of cell growth; assay type: toxicity, cell-based; conditions: human
[20] = Metabolic stability in mouse liver microsome assessed as phase II mediated metabolite formation by measuring half-life; assay type: ADME; conditions: microsomes
[21] = Solubility of the compound at pH 2.1; assay type: physicochemical; conditions: buffer
[22] = system: Jurkat; test: Cytotoxicity against human Jurkat cells assessed as inhibition of cell growth; assay type: functional, cell-based
[23] = Ratio of drug concentration in lung to plasma in BALB/c mouse at 10 mg/kg, po by LC-MS analysis; assay type: ADME, organism-based; summary of the method: as §1
[24] = system: Mycobacterium tuberculosis; test: Antitubercular activity against Mycobacterium tuberculosis H37Rv ATCC 27294 expressing the green fluorescence protein infected in mouse RAW264.7 cells assessed as inhibition of bacterial growth pre-infected with cell followed by compound addition and measured after 5 days by Hoechst 33342 staining based analysis; assay type: functional, organism-based; conditions: H37Rv ATCC 27294, RAW264.7, 120 h
Summary of the method: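 RAW 264.7 cells, passages 2-9, were infected with washed H37Rv-GFP at MOI 20 for 2 h at 37°C with shaking. Cells were washed and plated at 20,000/well over 2-fold compound dilutions for 5 days. Nuclei were stained with 5 µM Hoechst (final) and 3 fields/well imaged. Four parameters (cell count, bacterial area, area per infected cell, infected-cell ratio) were each fitted by 4-parameter sigmoid, and the IC50s averaged.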

[25] = Genotoxicity in Salmonella typhimurium TA100 by Ames mutagenicity test; assay type: toxicity; conditions: salmonella enterica subsp. enterica serovar typhimurium
[26] = Genotoxicity in Salmonella typhimurium TA100 in the presence of S9 fraction by Ames mutagenicity test; assay type: toxicity, subcellular; conditions: salmonella enterica subsp. enterica serovar typhimurium
[27] = system: Mycobacterium tuberculosis; test: Antibacterial activity against Mycobacterium tuberculosis H37Rv ATCC 27294 infected in BALB/c mouse assessed as reduction in bacterial burden in lungs at 100 mg/kg, po administered five times a week for 28 days; assay type: functional; conditions: time 28 day; summary of the method: as §2
[28] = Drug concentration in BALB/c mouse plasma at 10 mg/kg, po by LC-MS analysis; assay type: ADME, organism-based; conditions: in vivo; summary of the method: as §1
[29] = Volume of distribution at steady state in BALB/c mouse at 3 mg/kg, iv by LC-MS analysis; assay type: ADME, organism-based; conditions: in vivo, read-out: Vdss; summary of the method: as §1
[30] = Genotoxicity in Salmonella typhimurium TA98 in the presence of S9 fraction by Ames mutagenicity test; assay type: toxicity, subcellular; conditions: salmonella enterica subsp. enterica serovar typhimurium
[31] = Protein binding in human plasma; assay type: ADME, cell-free; conditions: read-out: PPB (converted)
[32] = system: Mycobacterium tuberculosis; test: Antitubercular activity against Mycobacterium tuberculosis H37Rv ATCC 27294 expressing the green fluorescence protein assessed as inhibition of bacterial growth by measuring GFP fluorescence incubated for 5 days by fluorescence based plate reader analysis; assay type: functional, organism-based; conditions: H37Rv ATCC 27294, 120 h
Summary of the method: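 H37Rv-GFP was grown 14 days in 7H9/OADC/Tween/glycerol/hygromycin, washed, and seeded at ~3×10^6 CFU/mL. Compounds were given as 10-point 2-fold series starting at 20 or 1 µM, in 1% DMSO final. Plates ran 5 days at 37°C, 5% CO2, with rifampicin 1 µg/mL as positive control. GFP fluorescence was read and IC50 taken from a 4-parameter sigmoid fit.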

[33] = Tmax in BALB/c mouse at 10 mg/kg, po by LC-MS analysis; assay type: ADME, organism-based; conditions: in vivo; summary of the method: as §1
[34] = Stability in human plasma measured after 2 hrs; assay type: ADME, cell-free; conditions: read-out: Stability
[35] = system: Mycobacterium tuberculosis; test: Antibacterial activity against Mycobacterium tuberculosis H37Rv ATCC 27294 infected in BALB/c mouse assessed as decrease in number of CFU in lungs at 100 mg/kg, po administered five times a week for 28 days; assay type: functional; conditions: time 28 day; summary of the method: as §2

With O=C(Nc1ccc(-c2ccc(F)cn2)cc1)c1cc2sc(NCCN3CCOCC3)nc2s1 the remaining at 2 h [1] was greater than 100%, the bioavailability [2] was 102% and the fraction unbound [3] was 0.002. The Activity [4] was “inactive”, the half-life [5] was 2.3 h and the AUC(0-t) [6] was 10400 ng·h/mL. For the same compound, the Cmax [7] was 2940 ng/mL, the half-life [8] was 1.2 h and the Activity [9] was “Active”. It also gave a t1/2 [10] of 0.758 h, an IC50 [11] greater than 50 µM and a t1/2 [12] greater than 1 h. For the same compound, the Activity [13] was “Non-Toxic”, the clearance [14] was 14.9 mL/min/kg and the IC50 [15] was greater than 50 µM. For the same compound, the solubility [16] was 0.76 µg/mL (≈ 1.57 µM), the t1/2 [17] was greater than 1 h and the Ct [18] was 16180 ng/mL. For the same compound, the IC50 [19] was greater than 50 µM, the t1/2 [20] was greater than 1 h and the solubility [21] was 43.6 µg/mL (≈ 90.2 µM). For the same compound, the IC50 [22] was greater than 50 µM, the Kp [23] was 4.8 and the IC50 [24] was 0.19 µM. The Activity [25] was “Non-Toxic”, the Activity [26] was “Non-Toxic” and the “log(activity)” value [27] was 4. The Cp [28] was 3380 ng/mL, the Vd [29] was 1.52 L/kg and the Activity [30] was “Non-Toxic”. For the same compound, the fraction unbound [31] was 0.002, the IC50 [32] was 0.76 µM and the Tmax [33] was 1 h. It also gave a remaining at 2 h [34] of 98.2% and an Activity [35] of 2.7 log10CFU.
